Experimental data: ChEMBL document CHEMBL5042476, “Structure-Based Design and Development of Chemical Probes Targeting Putative MOR-CCR5 Heterodimers to Inhibit Opioid Exacerbated HIV-1 Infectivity” (J Med Chem, 2021)
pEC50, pIC50, pKi: −log10 of the molar value. Calls of active or inactive are those of the source. No cut-off for these calls is given here.

Columns and labels:
[1] = target: T1, C-C chemokine receptor type 5 (Homo sapiens, UniProt P51681); assay: Antagonist activity at CCR5 (unknown origin) expressed in HOS cells co-expressing Gqi-5 assessed as inhibition CCL5-stimulated Ca2+ mobilization by calcium mobilization assay; format: functional, cell-based
In short: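 HOS-CCR5 cells transfected with Gqi5, used 48 h post-transfection and loaded with Fluo4-AM for 45 min. Compound preincubated 15 min, then CCL5 (20 μL of 200 nM) added after 16 s of reading.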
Target sequence in this assay (P51681 whole entry): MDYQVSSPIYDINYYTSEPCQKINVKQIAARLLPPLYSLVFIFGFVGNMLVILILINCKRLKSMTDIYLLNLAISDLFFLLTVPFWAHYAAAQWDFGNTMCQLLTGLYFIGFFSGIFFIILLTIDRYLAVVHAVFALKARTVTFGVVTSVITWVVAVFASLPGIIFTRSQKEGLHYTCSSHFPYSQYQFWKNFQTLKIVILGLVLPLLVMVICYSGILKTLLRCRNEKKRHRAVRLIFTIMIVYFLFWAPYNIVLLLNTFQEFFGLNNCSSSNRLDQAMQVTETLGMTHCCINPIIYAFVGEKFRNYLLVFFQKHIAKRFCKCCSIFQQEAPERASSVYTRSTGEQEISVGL

[2] = target: T2, Mu-type opioid receptor (Mus musculus, UniProt P42866); assay: Antagonist activity at mouse MOR expressed in CHO cells assessed as inhibition of DAMGO-induced calcium mobilization preincubated for 60 mins measured after 15 mins by calcium mobilization assay; format: functional, cell-based
In short: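 mMOR-CHO cells transfected with Gα for 4 h, plated and cultured 24 h. Triplicates; IC50 by nonlinear regression.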

[3] = target: Mu-type opioid receptor (Mus musculus) (UniProt P42866); assay: Agonist activity at mouse MOR expressed in CHO cell membranes assessed as stimulation of [35S]-GTPgammaS binding measured after 1 hr by scintillation counting analysis relative to DAMGO; format: functional; details: Cell membrane
[4] = target: T2, Mu-type opioid receptor; assay: Displacement of [3H]-naloxone from mouse MOR expressed in CHO cells incubated for 1.5 hrs by competitive radioligand binding assay; format: cell-based
In short: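 Mouse MOR CHO membranes (30 μg) with [3H]naloxone and test compound in TME buffer (50 mM Tris, 3 mM MgCl2, 0.2 mM EGTA, pH 7.4), 1.5 h at 30 °C, then filtered. IC50 converted to Ki by Cheng–Prusoff.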

[5] = target: T1, C-C chemokine receptor type 5; assay: (§1) Inhibition of CCR5-mediated Luc-expressing HIV1 BaL Env-pseudotype virus infection in PHA-stimulated CCR5 expressing leukocytes containing human PBMC assessed as inhibition of viral entry by measuring luminescence at 100 nM pretreated for 1 hr before infection measured after 2 days of infection; format: cell-based
In short: (§2)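 Compound 100 nM added 1 h before infection with BaL Env-pseudotyped luciferase virus (50 pg p24/10^6 cells) in 24-well plates. Lysate luciferase measured; RLU normalized to infected untreated cells.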
Target sequence in this assay (P51681 whole entry, looked up): as the sequence (P51681 whole entry) above

[6] = Therapeutic index, ratio of TC50 for human GHOST CCR5 cells to EC50 for inhibition of CCR5-mediated HIV-1 Bal entry in human GHOST CCR5 cells; format: toxicity, cell-based; details: read-out: TI
In short: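 GHOST-CCR5 cells plated at 1×10^4/well, cultured 24 h, then compounds at 6 concentrations (0.001–100 μM) in triplicate. Efficacy plates got HIV-1 BaL at a predetermined titer; 6 days at 37 °C. Supernatant RT activity measured by tritiated TTP incorporation on poly rA/oligo dT gives EC50. […] TI = TC50/EC50.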

[7] = target: T2, Mu-type opioid receptor; assay: Agonist activity at mouse MOR expressed in CHO cells coexpressing Gqi5 assessed as inhibition of DAMGO-induced calcium mobilization preincubated for 60 mins measured after 15 mins by calcium mobilization assay; format: functional, cell-based
In short: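 CHO cells stably expressing mouse MOR, transfected with Gαq15 for 4 h, plated 10,000 cells/well and cultured 24 h. […] Calcium fluorescence read ex494/em516. Triplicate per concentration; IC50 by nonlinear regression.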

[8] = target: T1, C-C chemokine receptor type 5; assay: as §1, with “entry in presence of 10 nM morphine” for “entry”; format: cell-based; details: filed as antagonist; in short: as §2
Target sequence in this assay (P51681 whole entry, looked up): as the sequence (P51681 whole entry) above

[9] = Cytotoxicity against human GHOST CCR5 cells assessed as reduction in cell viability measured after 6 days by XTT assay; format: toxicity, cell-based; details: time 6 day, read-out: TC50
In short: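 GHOST CCR5 cells treated in triplicate at the same 6 concentrations without virus, 6 days at 37 °C. XTT/PMS added for 4 h at 37 °C and absorbance read at 450 nm (650 nm reference).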

[10] = target: T1, C-C chemokine receptor type 5; assay: as §1, with “entry in presence of 10 nM […]” for “entry”; format: cell-based; details: filed as antagonist; in short: as §2
Target sequence in this assay (P51681 whole entry, looked up): as the sequence (P51681 whole entry) above

[11] = target: T1, C-C chemokine receptor type 5; assay: Agonist activity at CCR5 (unknown origin) expressed in HOS cells co-expressing Gqi-5 assessed as stimulation of Ca2+ mobilization by calcium mobilization assay; format: functional, cell-based
In short: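 HOS-CCR5 cells transiently transfected with Gqi5, used 48 h later. Fluo4-AM loaded 45 min, compounds added, plate read 120 s at ex494/em516. Agonist arm: compound response recorded against CCL5 under the same conditions.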
Target sequence in this assay (P51681 whole entry, looked up): as the sequence (P51681 whole entry) above

[12] = target: T1, C-C chemokine receptor type 5; assay: Inhibition of CCR5-mediated Luc-expressing HIV1 BaL Env-pseudotype virus infection in CCR5 expressing leukocytes containing human PBMC assessed as inhibition of viral entry by measuring luminescence pretreated for 1 hr before infection measured after 2 days of infection; format: cell-based; details: filed as antagonist
In short: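 […] donor PBMCs, 2×10^5/well, in RPMI with 20 U/mL IL-2. Compound added 1 h before infection with BaL Env-pseudotyped luciferase virus (1.5 ng p24/well) and kept in culture. Luminescence read after 2 days.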
Target sequence in this assay (P51681 whole entry, looked up): as the sequence (P51681 whole entry) above

[13] = target: C-C chemokine receptor type 5 (Macaca mulatta, UniProt P61813); assay: Displacement of […] from recombinant rhesus macaque CCR5 expressed in Chem-1 cells by competitive radioligand binding assay; format: cell-based
In short: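 Rhesus CCR5 Chem-1 membranes (3 μg) in HEPES buffer pH 7.4 with 0.2% BSA, 0.10 nM [125I]MIP-1α and six concentrations from 0.1 nM to 10 μM, 90 min at 25 °C. Nonspecific binding with 0.1 μM MIP-1β; filters counted. Ki by Cheng–Prusoff (KD 0.31 nM, historical value).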

T2 sequence (P42866 whole entry): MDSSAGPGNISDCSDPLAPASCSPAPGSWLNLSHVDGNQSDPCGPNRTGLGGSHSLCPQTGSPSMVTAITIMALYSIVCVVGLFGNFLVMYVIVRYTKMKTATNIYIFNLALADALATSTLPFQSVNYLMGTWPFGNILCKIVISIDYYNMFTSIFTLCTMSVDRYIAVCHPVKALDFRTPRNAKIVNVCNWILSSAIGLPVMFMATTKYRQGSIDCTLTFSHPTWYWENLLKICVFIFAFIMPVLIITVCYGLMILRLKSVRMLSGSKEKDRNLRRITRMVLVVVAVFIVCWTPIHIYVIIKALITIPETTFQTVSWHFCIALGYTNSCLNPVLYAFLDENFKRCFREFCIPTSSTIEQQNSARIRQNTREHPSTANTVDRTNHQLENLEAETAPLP
Sequence of Mu-type opioid receptor (Mus musculus) (P42866 whole entry): as above

Compound	pIC50 [1]	pIC50 [2]	Emax [3] [%]	pKi [4]	CC50 at 144 h [9] [nM]	Activity [11]	further results
CC(C)c1nnc(CCNC(=O)COCC(=O)NCCCCCCCCCNC(=O)COCC(=O)N[C@@H]2CC[C@@]3(O)[C@H]4Cc5ccc(O)c6c5[C@@]3(CCN4CC3CC3)[C@H]2O6)n1C1C[C@H]2CC[C@@H](C1)N2CC[C@H](NC(=O)C1CCC(F)(F)CC1)c1ccccc1 (some centres not stated)	6.02	7.13	4.27	7.95	–	–	–
CC(C)c1nnc(CCNC(=O)COCC(=O)NCCCCCNC(=O)COCC(=O)N[C@@H]2CC[C@@]3(O)[C@H]4Cc5ccc(O)c6c5[C@@]3(CCN4CC3CC3)[C@H]2O6)n1C1C[C@H]2CC[C@@H](C1)N2CC[C@H](NC(=O)C1CCC(F)(F)CC1)c1ccccc1 (some centres not stated)	5.90	5.96	19.4	8.37	–	–	–
CC(C)c1nnc(CCNC(=O)COCC(=O)NCCCCCCCNC(=O)COCC(=O)N[C@@H]2CC[C@@]3(O)[C@H]4Cc5ccc(O)c6c5[C@@]3(CCN4CC3CC3)[C@H]2O6)n1C1C[C@H]2CC[C@@H](C1)N2CC[C@H](NC(=O)C1CCC(F)(F)CC1)c1ccccc1 (some centres not stated)	7.24	7.30	–	8.22	> 100000	inactive	inhibition [5]: 22%; selectivity ratio [6]: > 1080; pEC50 [7]: 7.44; inhibition [8]: 55%; inhibition [10]: 69%; inhibition [12]: Dose-Dependent Effect
Cc1nnc(C(C)C)n1C1C[C@H]2CC[C@@H](C1)N2CC[C@H](NC(=O)C1CCC(F)(F)CC1)c1ccc(NC(=O)COCC(=O)NCCCCCCCNC(=O)COCC(=O)N[C@@H]2CC[C@@]3(O)[C@H]4Cc5ccc(O)c6c5[C@@]3(CCN4CC3CC3)[C@H]2O6)cc1 (some centres not stated)	6.90	7.40	11.7	7.29	> 100000	–	–
Cc1nnc(C(C)C)n1[C@@H]1C[C@H]2CC[C@@H](C1)N2CC[C@H](NC(=O)C1CCC(F)(F)CC1)c1ccccc1	–	–	–	–	> 500	–	–
CNC(=O)COCC(=O)NCCCCCCCNC(=O)COCC(=O)NCCc1nnc(C(C)C)n1[C@@H]1C[C@H]2CC[C@@H](C1)N2CC[C@H](NC(=O)C1CCC(F)(F)CC1)c1ccccc1	–	–	–	–	–	inactive	pKi [13]: 7.39
